Measurements as given in ChEMBL document CHEMBL1140096, “Discovery of novel nitrobenzothiazole inhibitors for Mycobacterium tuberculosis ATP phosphoribosyl transferase (HisG) through virtual screening” (J Med Chem, 2008).
Calls of active or inactive are those of the source. The calls are words filed in the database; no cut-off is given here.

What was measured:
[1] = biological target: T1, ATP phosphoribosyltransferase (Mycobacterium tuberculosis) (UniProt P9WMN1); assay: Inhibition of Mycobacterium tuberculosis HisG assessed as phosphoribosyl ATP production at 10 uM by spectrophotometry
T1 sequence (whole entry): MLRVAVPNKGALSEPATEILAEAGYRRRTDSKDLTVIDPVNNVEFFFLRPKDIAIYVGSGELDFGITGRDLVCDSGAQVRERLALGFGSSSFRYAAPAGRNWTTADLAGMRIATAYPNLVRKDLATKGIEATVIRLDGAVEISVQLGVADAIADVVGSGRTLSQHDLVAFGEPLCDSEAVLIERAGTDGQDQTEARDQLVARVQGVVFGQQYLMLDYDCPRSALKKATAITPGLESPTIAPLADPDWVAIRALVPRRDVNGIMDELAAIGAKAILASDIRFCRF

[2] = biological target: T2, ATP phosphoribosyltransferase (Mycobacterium tuberculosis, UniProt P9WMN1); assay: Inhibition of Mycobacterium tuberculosis HisG assessed as phosphoribosyl ATP production by spectrophotometry
T2 sequence (P9WMN1 whole entry): T1 sequence (whole entry)

[3] = test system: Mycolicibacterium smegmatis; assay: Antimycobacterial activity against Mycobacterium smegmatis ATCC 700084 at 12 ug/mL; assay type: functional, organism-based
Procedure, shortened: (§1)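 M. smegmatis ATCC 700084 pre-grown 2 days in 7H9 with 0.2% glucose and 0.05% Tween80, then plated on 7H10 agar (0.2% glycerol) containing compound at 1, 3, 6, 12 or 25 μg/ml. Plates were incubated 4 days at 37 °C and growth was judged by inspection. Controls were no-compound and DMSO plates, plus kanamycin 25 μg/ml.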

[4] = test system: Mycolicibacterium smegmatis; assay: Antimycobacterial activity against Mycobacterium smegmatis ATCC 700084 at 25 ug/mL; assay type: functional; procedure, shortened: as §1
[5] = Inhibition of Escherichia coli HisG
[6] = biological target: T1, ATP phosphoribosyltransferase (Mycobacterium tuberculosis); assay: Inhibition of Mycobacterium tuberculosis HisG assessed as phosphoribosyl ATP production at 1 uM by spectrophotometry

| SMILES | inhibition [1] | IC50 [2] | further results |
| --- | --- | --- | --- |
| Cc1cc(/N=N/c2ccc(S(=O)(=O)O)cc2)c(N)c(/N=N/c2ccc(S(=O)(=O)O)cc2)c1N | 45% |  |  |
| CCOC(=O)C(=O)Nc1nc2ccc([N+](=O)[O-])cc2s1 | 39% | 13.9 µM |  |
| O=[N+]([O-])c1ccc(Nc2cc(Nc3cccc(O)c3)c3nonc3c2[N+](=O)[O-])c(O)c1 | 46% | 11.9 µM | Activity [3]: Active; inhibition at 25 µg/mL [4]: 100% |
| O=C(NNC(=O)c1cc([N+](=O)[O-])cc([N+](=O)[O-])c1Br)Nc1ccccc1 | 71% | 5.5 µM |  |
| Nc1nc(SCc2ccccc2)c(N)c(SCc2ccccc2)n1 | 48% |  |  |
| COc1cc(C2C(C(=O)c3ccc(Cl)cc3)=C(O)C(=O)N2Cc2cccnc2)cc(OC)c1OC (configuration not stated) | 20% |  |  |
| Oc1c(Cl)c(Cl)c(Cl)c(Cl)c1Cl [PENTACHLOROPHENOL] |  |  | Ki [5]: 50 µM |
| O=C(CSc1nnc(-c2ccccc2)c(-c2ccccc2)n1)Cc1nccs1 | 76% | 4 µM | Ki [2]: 2 µM; inhibition [6]: 40% |
| O=C(CC(NC(=O)c1ccccc1)c1ccccc1)Nc1nc2ccc([N+](=O)[O-])cc2s1 (configuration not stated) | 71% | 6 µM | Ki [2]: 2 µM; inhibition [6]: 35% |
| COc1ccc(COC(=O)C2=C(C)NC3=C(C(=O)CC(c4cccs4)C3)C2c2cccs2)cc1 (configuration not stated) | 50% | 10 µM |  |
| O=c1oc2ccccc2c(O)c1Cc1c(O)c2ccccc2oc1=O [DICUMAROL] |  |  | Ki [5]: 50 µM |
| O=[N+]([O-])c1ccc2c(/N=N/c3ccc4ccccc4c3O)c(O)cc(S(=O)(=O)O)c2c1 | 50% | 10 µM |  |
| O=[N+]([O-])c1ccc(O)c([N+](=O)[O-])c1 [2,4-DINITROPHENOL] |  |  | Ki [5]: 50 µM |
| CN(CC(=O)O)c1nc2cc([N+](=O)[O-])ccc2s1 | 15% |  |  |
